Target: Estrogen receptor (Mus musculus) (UniProt O08537+P19785)
Experiment: Estrogenic activity in uterotrophic assay in immature mice at 10.0 ug subcutaneous dose
Type: functional
In short: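 Immature female NMRI mice, 20 days old, in groups of 6-10, were dosed sc once daily for three consecutive days. Compounds were given in PEG/0.9% saline 1:1; vehicle controls were included. Animals were killed 24 h after the last dose. Uteri were fixed in Bouin solution and the effect was taken as uterine dry weight (mg)/body weight (g) ×100, given as mean ± SD.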

Sequence of Estrogen receptor (Mus musculus) (O08537 whole entry, looked up): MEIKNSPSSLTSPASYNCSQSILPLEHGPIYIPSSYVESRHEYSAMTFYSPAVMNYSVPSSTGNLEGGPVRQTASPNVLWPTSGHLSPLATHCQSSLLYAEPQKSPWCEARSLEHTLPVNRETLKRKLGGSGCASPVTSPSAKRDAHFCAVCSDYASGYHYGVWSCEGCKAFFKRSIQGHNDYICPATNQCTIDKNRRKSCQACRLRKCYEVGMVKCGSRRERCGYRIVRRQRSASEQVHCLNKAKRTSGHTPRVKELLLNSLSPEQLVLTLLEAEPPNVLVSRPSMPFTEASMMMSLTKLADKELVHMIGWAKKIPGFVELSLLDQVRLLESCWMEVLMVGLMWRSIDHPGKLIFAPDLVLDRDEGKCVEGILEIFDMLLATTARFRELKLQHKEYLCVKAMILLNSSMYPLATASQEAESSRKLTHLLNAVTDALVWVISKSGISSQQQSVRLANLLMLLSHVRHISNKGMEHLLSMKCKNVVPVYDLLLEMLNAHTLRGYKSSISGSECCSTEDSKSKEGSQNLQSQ
Sequence of Estrogen receptor (Mus musculus) (P19785 whole entry, looked up): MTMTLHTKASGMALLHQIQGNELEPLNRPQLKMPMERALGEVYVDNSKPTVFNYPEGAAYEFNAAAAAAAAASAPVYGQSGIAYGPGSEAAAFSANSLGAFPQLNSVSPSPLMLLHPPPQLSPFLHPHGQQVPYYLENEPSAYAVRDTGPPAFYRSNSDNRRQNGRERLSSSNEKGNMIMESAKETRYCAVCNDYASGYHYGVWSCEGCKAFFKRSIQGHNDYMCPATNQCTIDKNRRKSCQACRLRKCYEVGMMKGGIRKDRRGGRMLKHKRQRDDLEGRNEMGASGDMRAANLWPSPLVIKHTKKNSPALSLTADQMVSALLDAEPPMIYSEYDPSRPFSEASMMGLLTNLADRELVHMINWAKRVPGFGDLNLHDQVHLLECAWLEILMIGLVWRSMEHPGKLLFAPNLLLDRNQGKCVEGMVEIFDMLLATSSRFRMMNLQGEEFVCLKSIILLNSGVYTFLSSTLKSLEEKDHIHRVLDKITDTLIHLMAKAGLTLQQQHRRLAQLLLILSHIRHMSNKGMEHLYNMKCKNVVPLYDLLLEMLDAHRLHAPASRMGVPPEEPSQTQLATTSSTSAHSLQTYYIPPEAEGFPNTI

Effect: 25.5
SMILES: CCC1Cc2cc(OC(C)=O)ccc2-c2cc3cc(OC(C)=O)ccc3n21 (stereo unspecified)
